Assay results as given in paper PMC11247636 (ACS Medicinal Chemistry Letters, 2024).

Tests used:
[1] = Oral bioavailability and pharmacokinetics in Slc3a1-knockout mice; type: in vivo; conditions: male, mouse, plasma, 150 umol/kg
Outline: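 Male Slc3a1-knockout mice (4 per route) received a single oral gavage of 150 μmol/kg in normal saline (100 μL) or a tail-vein iv dose of 30 μmol/kg. About 60 μL saphenous blood was drawn pre-dose and at 5, 15, 30 min and 1, 4, 8, 24 h. Plasma was stored at −80 °C. Parent and mixed-disulfide metabolite were quantified by LC-MS/MS against synthetic metabolite standard. F was derived from oral versus iv exposure.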

[2] = L-cystine crystallization inhibition assay; conditions: from EC50 values
Outline: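 Supersaturated L-cystine (2.9 mM in Millipore water) was incubated with varying test compound concentrations for 72 h at room temperature, then centrifuged. L-cystine remaining in the supernatant was measured. EC50 came from dose–response curves, and relative potency was expressed as a ratio of EC50 values against reference inhibitors.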

[3] = system: L-cystine stone formation in Slc3a1-knockout mouse model of cystinuria; experiment: In vivo efficacy in Slc3a1-knockout mouse model of cystinuria; set-up: species or system Slc3a1-knockout male mice; conditions: 150 μmol/kg by gavage daily for 8 weeks

N[C@@H](CSSC[C@H](N)C(=O)N1CCC2(CCCN2)CC1)C(=O)N1CCC2(CCCN2)CC1 [compound 3, 8-L-cystinyl bis(1,8-diazaspiro[4.5]decane)]
CL/F [1]: 133 mL/min/kg
Vd/F [1]: 7 L/kg
Fold more potent than CDME in inhibiting L-cystine crystallization [2]: about 120 ×
Fold more potent than LH708 in inhibiting L-cystine crystallization [2]: about 2 ×
Fold more potent than CDME in inhibiting L-cystine crystallization ([2]; listed as LH1753): 120 ×
Fold more potent than LH708 in inhibiting L-cystine crystallization ([2]; listed as LH1753): 2 ×
Effect on growth [3]: no adverse effect on growth
Mice with stones in treated group ([3]; water group 28 of 51): 1 out of 25
